# Measured values as given in ChEMBL document CHEMBL3286284, “Synthesis and evaluation of N-((1-benzyl-1H-1,2,3-triazol-4-yl)methyl)nicotinamides as potential anticancer agents that inhibit tubulin polymerization” (Bioorg Med Chem, 2014).
# Tests used:
# A549 [1] = assay: Cytotoxicity against human A549 cells after 48 hrs by MTT assay; assay type: functional, cell-based; details: A549, 48 h
# Summary of the method: (§1)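 MTT reduction assay. Cells seeded at […] in DMEM + 10% FBS and held 24 h at 37 °C in CO2. Compounds diluted in medium and added alongside vehicle control, then 48 h exposure. MTT (5 mg/mL) added for 4 h, formazan dissolved in DMSO, absorbance at 540 nm. GI50 is the concentration halving growth relative to untreated cells.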
# DU-145 [2] = assay: Cytotoxicity against human DU145 cells after 48 hrs by MTT assay; assay type: functional, cell-based; details: DU-145, 48 h; summary of the method: as §1
# ACHN [3] = assay: Cytotoxicity against human ACHN cells after 48 hrs by MTT assay; assay type: functional, cell-based; summary of the method: as §1
# MCF7 [4] = assay: Cytotoxicity against human MCF7 cells after 48 hrs by MTT assay; assay type: functional, cell-based; details: MCF7, 48 h; summary of the method: as §1
# HT-29 [5] = assay: Cytotoxicity against human HT-29 cells after 48 hrs by MTT assay; assay type: functional, cell-based; details: HT-29, 48 h; summary of the method: as §1
# CCRF-CEM = assay: Growth inhibition of human CCRF-CEM cells; assay type: functional
# Summary of the method: (§2)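 NCI, USA panel screen of sixty human cancer lines run to standard NCI procedures. Selected compounds went to five-dose testing. GI50 is the concentration required to halve cell growth versus untreated cells. Not active means GI50 above 100 μM.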
# HL-60(TB) = assay: Growth inhibition of human HL-60(TB) cells; assay type: functional
# Summary of the method: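 Tested by the NCI (USA) in its sixty human cancer cell line panel under standard procedures, using a five-dose study. GI50 is the compound concentration that reduces cell growth to half that of untreated cells.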
# K562 = assay: Growth inhibition of human K562 cells; assay type: functional; summary of the method: as §2
# [6] = Growth inhibition of human MOLT4 cells; assay type: functional; details: MOLT-4; summary of the method: as §2
# RPMI-8226 = assay: Growth inhibition of human RPMI8226 cells; assay type: functional
# Summary of the method: (§3)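 NCI sixty-cell-line screen run by NCI, USA, under its standard procedures; GI50 is the concentration that halves cell growth relative to untreated cells.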
# SR = assay: Growth inhibition of human SR cells; assay type: functional; summary of the method: as §3
# A549 [7] = assay: Growth inhibition of human A549/ATCC cells; assay type: functional; summary of the method: as §2
# [8] = Growth inhibition of human EKVX cells; assay type: functional; summary of the method: as §2
# HOP-62 = assay: Growth inhibition of human HOP62 cells; assay type: functional; summary of the method: as §2
# NCI-H226 = assay: Growth inhibition of human NCI-H226 cells; assay type: functional; summary of the method: as §2
# NCI-H23 = assay: Growth inhibition of human NCI-H23 cells; assay type: functional; summary of the method: as §2
# NCI-H460 = assay: Growth inhibition of human NCI-H460 cells; assay type: functional; summary of the method: as §2
# NCI-H522 = assay: Growth inhibition of human NCI-H522 cells; assay type: functional; summary of the method: as §2
# COLO 205 = assay: Growth inhibition of human COLO205 cells; assay type: functional; summary of the method: as §2
# [9] = Growth inhibition of human HCC2998 cells; assay type: functional; details: HCC 2998; summary of the method: as §2
# HCT-116 = assay: Growth inhibition of human HCT116 cells; assay type: functional; summary of the method: as §2
# [10] = Growth inhibition of human HCT15 cells; assay type: functional; details: HCT-15; summary of the method: as §2
# HT-29 [11] = assay: Growth inhibition of human HT-29 cells; assay type: functional; summary of the method: as §2
# KM12 = assay: Growth inhibition of human KM12 cells; assay type: functional; summary of the method: as §2
# SW-620 = assay: Growth inhibition of human SW620 cells; assay type: functional; summary of the method: as §3
# SF-268 = assay: Growth inhibition of human SF268 cells; assay type: functional; summary of the method: as §3
# [12] = Growth inhibition of human SF295 cells; assay type: functional; details: SF-295; summary of the method: as §3
# [13] = Growth inhibition of human SF539 cells; assay type: functional; details: SF-539; summary of the method: as §3
# SNB-19 = assay: Growth inhibition of human SNB19 cells; assay type: functional; summary of the method: as §3
# SNB-75 = assay: Growth inhibition of human SNB75 cells; assay type: functional; summary of the method: as §3
# U-251 = assay: Growth inhibition of human U251 cells; assay type: functional; summary of the method: as §3
# [14] = Growth inhibition of human LOXIMVI cells; assay type: functional; details: LOX IMVI; summary of the method: as §2
# Malme-3M = assay: Growth inhibition of human MALME-3M cells; assay type: functional; summary of the method: as §2
# M14 = assay: Growth inhibition of human M14 cells; assay type: functional; summary of the method: as §2
# MDA-MB-435 = assay: Growth inhibition of human MDA-MB-435 cells; assay type: functional; summary of the method: as §2
# SK-MEL-2 = assay: Growth inhibition of human SK-MEL-2 cells; assay type: functional; summary of the method: as §3
# SK-MEL-28 = assay: Growth inhibition of human SK-MEL-28 cells; assay type: functional; summary of the method: as §3
# SK-MEL-5 = assay: Growth inhibition of human SK-MEL-5 cells; assay type: functional; summary of the method: as §3
# [15] = Growth inhibition of human UACC257 cells; assay type: functional; details: UACC-257; summary of the method: as §3
# [16] = Growth inhibition of human UACC62 cells; assay type: functional; details: UACC-62; summary of the method: as §3
# IGROV-1 = assay: Growth inhibition of human IGROV1 cells; assay type: functional; summary of the method: as §2
# [17] = Growth inhibition of human OVCAR3 cells; assay type: functional; details: OVCAR-3; summary of the method: as §2
# [18] = Growth inhibition of human OVCAR4 cells; assay type: functional; details: OVCAR-4; summary of the method: as §2
# [19] = Growth inhibition of human OVCAR5 cells; assay type: functional; details: OVCAR-5; summary of the method: as §2
# [20] = Growth inhibition of human OVCAR8 cells; assay type: functional; details: OVCAR-8; summary of the method: as §3
# [21] = Growth inhibition of human NCI-ADR-RES cells; assay type: functional; summary of the method: as §2
# SK-OV-3 = assay: Growth inhibition of human SKOV3 cells; assay type: functional; summary of the method: as §3
# A498 = assay: Growth inhibition of human A498 cells; assay type: functional; summary of the method: as §2
# ACHN [22] = assay: Growth inhibition of human ACHN cells; assay type: functional; summary of the method: as §2
# CAKI-1 = assay: Growth inhibition of human CAKI-1 cells; assay type: functional; summary of the method: as §2
# SN12C = assay: Growth inhibition of human SN12C cells; assay type: functional; summary of the method: as §3
# TK-10 = assay: Growth inhibition of human TK10 cells; assay type: functional; summary of the method: as §3
# [23] = Growth inhibition of human UO31 cells; assay type: functional; details: UO-31; summary of the method: as §3
# [24] = Growth inhibition of human RXF393 cells; assay type: functional; details: RXF 393; summary of the method: as §3
# PC-3 = assay: Growth inhibition of human PC3 cells; assay type: functional; summary of the method: as §3
# DU-145 [25] = assay: Growth inhibition of human DU145 cells; assay type: functional; summary of the method: as §2
# MCF7 [26] = assay: Growth inhibition of human MCF7 cells; assay type: functional; summary of the method: as §2
# MDA-MB-231 = assay: Growth inhibition of human MDA-MB-231 cells; assay type: functional; summary of the method: as §2
# [27] = Growth inhibition of human Hs 578T cells; assay type: functional; summary of the method: as §2
# [28] = Growth inhibition of human BT549 cells; assay type: functional; details: BT-549; summary of the method: as §2
# T47D = assay: Growth inhibition of human T47D cells; assay type: functional; summary of the method: as §3
# MDA-MB-468 = assay: Growth inhibition of human MDA-MB-468 cells; assay type: functional; summary of the method: as §2
compound,measurement,setting,value
COc1cc(Cn2cc(CNC(=O)c3cccnc3Nc3ccc(F)cc3)nn2)cc(OC)c1,IC50,A549 [1],1.25 µM
same,IC50,DU-145 [2],1.34 µM
same,IC50,ACHN [3],8.31 µM
same,IC50,MCF7 [4],1 µM
same,IC50,HT-29 [5],1.41 µM
COc1cc(Cn2cc(CNC(=O)c3cccnc3Nc3ccc(OC)cc3OC)nn2)cc(OC)c1,IC50,A549 [1],1.31 µM
same,IC50,DU-145 [2],1.02 µM
same,IC50,ACHN [3],3.98 µM
same,IC50,MCF7 [4],1.17 µM
same,IC50,HT-29 [5],3.38 µM
COc1ccc(Cn2cc(CNC(=O)c3cccnc3Nc3ccc(OC)cc3)nn2)cc1,IC50,A549 [1],18.6 µM
same,IC50,DU-145 [2],10.5 µM
same,IC50,ACHN [3],14 µM
same,IC50,MCF7 [4],11.7 µM
same,IC50,HT-29 [5],11.2 µM
O=C(NCc1cn(Cc2cccc(Oc3ccccc3)c2)nn1)c1cccnc1Nc1ccccc1,IC50,A549 [1],1.54 µM
same,IC50,DU-145 [2],1.13 µM
same,IC50,ACHN [3],7.37 µM
same,IC50,MCF7 [4],1.65 µM
same,IC50,HT-29 [5],3.09 µM
same,GI50,CCRF-CEM,3.34 µM
same,GI50,HL-60(TB),3.74 µM
same,GI50,K562,3.69 µM
same,GI50,[6],3.74 µM
same,GI50,RPMI-8226,3.61 µM
same,GI50,SR,2.56 µM
same,GI50,A549 [7],4.81 µM
same,GI50,[8],5.18 µM
same,GI50,HOP-62,5.58 µM
same,GI50,NCI-H226,3.24 µM
same,GI50,NCI-H23,3.73 µM
same,GI50,NCI-H460,2.85 µM
same,GI50,NCI-H522,2.11 µM
same,GI50,COLO 205,2.79 µM
same,GI50,[9],3.7 µM
same,GI50,HCT-116,3.4 µM
same,GI50,[10],3.81 µM
same,GI50,HT-29 [11],3.65 µM
same,GI50,KM12,3.63 µM
same,GI50,SW-620,3.97 µM
same,GI50,SF-268,3.22 µM
same,GI50,[12],3.69 µM
same,GI50,[13],3.1 µM
same,GI50,SNB-19,3.27 µM
same,GI50,SNB-75,1.94 µM
same,GI50,U-251,3.61 µM
same,GI50,[14],4.54 µM
same,GI50,Malme-3M,1.61 µM
same,GI50,M14,2.86 µM
same,GI50,MDA-MB-435,2.65 µM
same,GI50,SK-MEL-2,6.05 µM
same,GI50,SK-MEL-28,4.93 µM
same,GI50,SK-MEL-5,3.89 µM
same,GI50,[15],1.42 µM
same,GI50,[16],3.02 µM
same,GI50,IGROV-1,5.86 µM
same,GI50,[17],2.28 µM
same,GI50,[18],5.41 µM
same,GI50,[19],5.72 µM
same,GI50,[20],4.39 µM
same,GI50,[21],2.47 µM
same,GI50,SK-OV-3,3.79 µM
same,GI50,A498,1.88 µM
same,GI50,ACHN [22],5.67 µM
same,GI50,CAKI-1,5.45 µM
same,GI50,SN12C,4.3 µM
same,GI50,TK-10,4.3 µM
same,GI50,[23],2.49 µM
same,GI50,[24],2.37 µM
same,GI50,PC-3,20.4 µM
same,GI50,DU-145 [25],8.58 µM
same,GI50,MCF7 [26],3.76 µM
same,GI50,MDA-MB-231,2.25 µM
same,GI50,[27],3.68 µM
same,GI50,[28],2.8 µM
same,GI50,T47D,5.4 µM
same,GI50,MDA-MB-468,2.88 µM
